The values below come from paper PMC8246884 (Journal of Medical Virology, 2020).

The nature of data set [1]: Plasma pharmacokinetics on Day 14. In kind it is in vivo, human. The settings on record: Day 14, coadministered with CDI‐31244. The gist of the method: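 Treatment-naïve adults with chronic genotype 1 HCV and no cirrhosis took oral drugs once daily for 2 weeks: a nucleotide/NS5A inhibitor combination tablet (400 mg/100 mg) plus a non-nucleoside inhibitor, 400 mg as capsules. Plasma was sampled before the first dose on Day 1 and at 0, 1, 2, 4, 6, 8, 12 and 24 h after the Day 14 dose. Validated LC-MS/MS; per-patient non-compartmental Cmax, Cmin, tmax, AUC0–24; descriptive statistics.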

The subject of another data set is HCV. The settings on record: cited from earlier work.

Structures are written as SMILES.

With `CC(C)OC(=O)[C@H](C)N[P@](=O)(OC[C@H]1O[C@@H](n2ccc(=O)[nH]c2=O)[C@](C)(F)[C@@H]1O)Oc1ccccc1` [sofosbuvir], in data set [1], the Exposure entry was “consistent with reported values”.

Turning to `COC[C@H]1C[C@@H](c2ncc(-c3ccc4c(c3)COc3cc5c(ccc6nc([C@@H]7CC[C@H](C)N7C(=O)[C@@H](NC(=O)OC)C(C)C)[nH]c65)cc3-4)[nH]2)N(C(=O)[C@H](NC(=O)OC)c2ccccc2)C1` [velpatasvir], the Exposure result in data set [1] is “consistent with reported values”.

Consider `COc1c(-c2ccc3cc(NS(C)(=O)=O)ccc3c2)cc(-n2ccc(=O)[nH]c2=O)cc1C(C)(C)C` [dasabuvir], for which, in the data set with HCV, the “HCV RNA viral load reduction” value was 0.95 log10.

`C[C@@]1(F)[C@H](O)[C@@H](CO)O[C@H]1n1ccc(=O)[nH]c1=O` [GS‐331007]: the Exposure entry in data set [1] is recorded as “consistent with reported values”.
